{"source": "ChEMBL document CHEMBL5046298", "about": "“SAR of Novel 3-Arylisoquinolinones: meta-Substitution on the Aryl Ring Dramatically Enhances Antiproliferative Activity through Binding to Microtubules” (J Med Chem, 2022)", "key": {"[1]": {"system": "HepG2", "experiment": "Induction of cell cycle arrest in human HepG2 cells assessed as increase in sub-G0/G1 cell population at 2 uM measured after 24 hrs by PI staining based flow cytometry", "type": "functional"}, "[2]": {"target": "T1, Ribosyldihydronicotinamide dehydrogenase [quinone] (Homo sapiens) (UniProt P16083)", "T1 sequence (whole entry)": "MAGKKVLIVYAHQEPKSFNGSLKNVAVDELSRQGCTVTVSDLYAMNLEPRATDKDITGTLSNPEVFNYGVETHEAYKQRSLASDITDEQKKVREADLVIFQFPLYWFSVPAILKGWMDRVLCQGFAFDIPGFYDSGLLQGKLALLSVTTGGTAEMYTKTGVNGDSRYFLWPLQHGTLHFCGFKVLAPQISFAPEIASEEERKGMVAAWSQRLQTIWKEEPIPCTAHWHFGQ", "experiment": "Inhibition of human recombinant NQO2 at upto 100 uM", "conditions": "dose microM <=100"}, "[3]": {"system": "HepG2", "experiment": "Cytotoxicity against human HepG2 cells assessed as inhibition of colony formation at 0.5 to 1 uM incubated for 14 days by methylene blue staining based clonogenic assay", "type": "functional, cell-based", "conditions": "dose 0.5-1 µM, time 14.0 day", "method_in_brief": "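Clonogenic survival: HepG2 seeded as single cells at 1000/well and left 10-12 h to adhere. Treated with DMSO or a concentration range for 14 days, with compound added once. Colonies fixed in 70% ethanol, stained with 0.5% methylene blue, and colonies of ≥50 cells counted. Surviving fraction = treated CFE/control CFE. Three independent experiments.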"}, "[4]": {"experiment": "Antiproliferative activity against human THLE-3 cells assessed as inhibition of cell proliferation incubated for 24 hrs followed by 72 hrs of compound-free incubation by Sulforhodamine B assay", "type": "toxicity, cell-based", "method_in_brief": "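SRB growth assay: cells seeded overnight (HepG2 3000, SNU423 2000, MDA-MB-231 1500, MCF-7 2500, A549 1000, HCT116 1000, THLE-3 4000 cells/well), then exposed to a concentration range for 96 h, or 24 h followed by 72 h drug-free. DMSO ≤0.3%. TCA fixation, 0.4% SRB staining, OD at 510 nm. Growth % = OD test/OD control ×100. IC50 from four-parameter fit; at least three independent experiments.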"}, "[5]": {"target": "T2, Tubulin (Homo sapiens) (UniProt P68371+Q9H4B7+P0DPH7+P68366+Q13509+Q71U36+P04350+Q3ZCM7+P07437+P68363+Q9BQE3+Q6PEY2+Q13885+Q9BVA1+Q9BUF5)", "experiment": "Inhibition of tubulin (unknown origin) polymerization assessed as reduction in microtubule formation by measuring reduction in absorbance measured every minute for 1 hr in presence of GTP by microplate reader analysis", "type": "protein-complex assay", "conditions": "dose 5-20 µM", "method_in_brief": "(§1)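 Cell-free turbidity assay: purified bovine tubulin diluted to 60 μM in polymerization buffer with 1 mM GTP, mixed on ice with DMSO or test agent (final 5, 10, 20 μM). […] A350 read every 1 min for 60 min at 37 °C; ΔA calculated relative to time zero.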"}, "[6]": {"system": "HepG2", "experiment": "Induction of cell cycle arrest in human HepG2 cells assessed as decrease in cell proportion at G0/G1 phase at 25 uM measured after 24 hrs by PI staining based flow cytometry", "type": "functional"}, "[7]": {"system": "SNU-423", "experiment": "Induction of apoptosis in human SNU-423 cells assessed as viable cells at 0.5 uM incubated for 24 hrs by Annexin V-APC/PI staining based flow cytometry (reference value: 92.7 %)", "type": "functional", "conditions": "read-out: Activity"}, "[8]": {"system": "SNU-423", "experiment": "Induction of apoptosis in human SNU-423 cells assessed as early apoptotic cells at 0.5 uM incubated for 24 hrs by Annexin V- APC/PI staining based flow cytometry (reference value: 0.94 %)", "type": "functional"}, "[9]": {"system": "SNU-423", "experiment": "Induction of apoptosis in human SNU-423 cells assessed as late apoptotic cells at 0.5 uM incubated for 24 hrs by Annexin V-APC/PI staining based flow cytometry (reference value: 0.83 %)", "type": "functional"}, "[10]": {"system": "SNU-423", "experiment": "Induction of apoptosis in human SNU-423 cells assessed as viable cells at 1 uM incubated for 24 hrs by Annexin V-APC/PI staining based flow cytometry (reference value: 92.7 %)", "type": "functional", "conditions": "read-out: Activity"}, "[11]": {"system": "SNU-423", "experiment": "Induction of apoptosis in human SNU-423 cells assessed as early apoptotic cells at 1 uM incubated for 24 hrs by Annexin V-APC/PI staining based flow cytometry (reference value: 0.94 %)", "type": "functional"}, "[12]": {"system": "SNU-423", "experiment": "Induction of apoptosis in human SNU-423 cells assessed as necrotic cells at 1 uM incubated for 24 hrs by Annexin V-APC/PI staining based flow cytometry (reference value: 5.74 %)", "type": "functional"}, "[13]": {"system": "HepG2", "experiment": "Induction of reversible mitotic arrest in human HepG2 cells assessed as restoration of cell population in G0/G1 phase at 2 to 5 uM treated for 24 hrs followed by replacement with fresh medium without compound and further incubated for 24 hrs by PI staining based flow cytometry", "type": "functional", "conditions": "dose 2-5 µM", "method_in_brief": "(§2)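 HepG2 cells (5×10^5 per dish) treated 24 h, then medium replaced with compound-free medium for a further 24 h. Cells then ethanol-fixed and stained with PI/RNase A for 30 min at 37 °C. 10 000 cells analyzed by flow cytometry; phase percentages by Watson model. Compared with control by one-way ANOVA/Dunnett's.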"}, "[14]": {"system": "HepG2", "experiment": "Induction of reversible mitotic arrest in human HepG2 cells assessed as restoration of cell population in S phase at 2 to 5 uM treated for 24 hrs followed by replacement with fresh medium without compound and further incubated for 24 hrs by PI staining based flow cytometry", "type": "functional", "conditions": "dose 2-5 µM", "method_in_brief": "as §2"}, "[15]": {"system": "HepG2", "experiment": "Induction of reversible mitotic arrest in human HepG2 cells assessed as restoration of cell population in G2/M phase at 2 to 5 uM treated for 24 hrs followed by replacement with fresh medium without compound and further incubated for 24 hrs by PI staining based flow cytometry", "type": "functional", "conditions": "dose 2-5 µM", "method_in_brief": "as §2"}, "[16]": {"system": "HepG2", "experiment": "Induction of reversible mitotic arrest in human HepG2 cells assessed as increase in cell population in sub-G0/G1 phase at 2 to 5 uM treated for 24 hrs followed by replacement with fresh medium without compound and further incubated for 24 hrs by PI staining based flow cytometry", "type": "functional", "conditions": "dose 2-5 µM", "method_in_brief": "as §2"}, "[17]": {"system": "HUVEC", "experiment": "Antivascular activity against HUVEC cells assessed as inhibition of capillary like tube formation incubated for 16 hrs by matrigel based bright field microscopic analysis", "type": "functional, cell-based", "conditions": "Homo sapiens, dose 2.0 µM", "method_in_brief": "(§3)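 Tube formation: HUVECs (25×10^3 per well) plated onto gelled Matrigel together with DMSO or test agent (0.5, 1, 2 μM or 25 μM). After 16 h, tube networks were examined by bright-field microscopy at 4×. Three independent experiments.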"}, "[18]": {"system": "HUVEC", "experiment": "Disruption of preestablished capillary like tubes in HUVEC cells incubated for 16 hrs by matrigel based bright field microscopic analysis", "type": "functional, cell-based", "conditions": "Homo sapiens, dose 0.5-10 µM"}, "[19]": {"system": "HUVEC", "experiment": "Disruption of preestablished capillary like tubes in HUVEC cells assessed as decrease in tube junctions at 1 to 2 uM incubated for 16 hrs by matrigel based bright field microscopic analysis", "type": "functional, cell-based", "conditions": "Homo sapiens, dose 1-2 µM"}, "[20]": {"system": "HUVEC", "experiment": "Disruption of preestablished capillary like tubes in HUVEC cells assessed as formation of short distorted tubes at 1 to 2 uM incubated for 16 hrs by matrigel based bright field microscopic analysis", "type": "functional, cell-based", "conditions": "Homo sapiens, dose 1-2 µM"}, "[21]": {"system": "HUVEC", "experiment": "Cytotoxicity against HUVEC cells assessed as reduction in cell proliferation at upto 10 uM incubated for 24 hrs by Sulforhodamine B assay", "type": "toxicity, cell-based", "conditions": "human", "method_in_brief": "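HUVECs plated without Matrigel at 4000 cells/well, allowed to attach overnight, then exposed to a concentration range for 24 h. Growth read by SRB: TCA fixation, 0.4% SRB dye, OD at 510 nm, expressed as % of DMSO control. Mean ± SEM of three independent experiments.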"}, "[22]": {"target": "T2, Tubulin (Homo sapiens)", "experiment": "Induction of microtubule disruption in HUVEC cells assessed as shortened microtubules with outer blebbing filled with tubulin at 0.5 to 1 uM incubated for 24 hrs by immunofluorescence based inverted microscopy", "type": "cell-based", "conditions": "dose 0.5-1 µM", "method_in_brief": "(§4)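 HUVECs (2×10^4) adhered overnight on glass slides, no Matrigel. Treated 24 h with 0.5 or 1 μM; colchicine 0.1 μM as positive control. Fixed in 10% formalin, permeabilized with Triton X-100, blocked. Stained with anti-α-tubulin plus Cy5 secondary, phalloidin-Atto 488 for F-actin, and DAPI. Imaged by inverted fluorescence microscopy at 63×. Three independent experiments.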"}, "[23]": {"system": "HUVEC", "experiment": "Induction of actin disruption in HUVEC cells assessed as thicker and brighter actin fibers at 0.5 to 1 uM incubated for 24 hrs by phalloidin-Atto 488 staining based inverted microscopy", "type": "cell-based", "conditions": "Homo sapiens, dose 0.5-1 µM", "method_in_brief": "as §4"}, "[24]": {"system": "HUVEC", "experiment": "Disruption of preestablished capillary like tubes in HUVEC cells assessed as rounded and retracted cells at 0.5 to 1 uM incubated for 16 hrs by matrigel based inverted microscopy", "conditions": "Homo sapiens, dose 0.5-1 µM"}, "[25]": {"system": "HUVEC", "experiment": "Antivascular activity against HUVEC cells assessed as inhibition of capillary like tube formation at 25 uM incubated for 16 hrs by matrigel based bright field microscopic analysis", "type": "functional, cell-based", "conditions": "Homo sapiens", "method_in_brief": "as §3"}, "[26]": {"system": "HUVEC", "experiment": "Disruption of preestablished capillary like tubes in HUVEC cells at 25 uM incubated for 16 hrs by matrigel based bright field microscopic analysis", "type": "functional, cell-based", "conditions": "Homo sapiens"}, "[27]": {"target": "T2, Tubulin (Homo sapiens)", "experiment": "Inhibition of tubulin (unknown origin) polymerization assessed as reduction in microtubule formation by measuring reduction in absorbance at 10 uM measured every minute for 1 hr in presence of GTP by microplate reader analysis", "type": "protein-complex assay", "method_in_brief": "as §1"}}, "note": "The source made the active and inactive calls. The rule behind the calls is not given here.", "data": [{"molecule": "O=c1[nH]c(-c2cccc(F)c2)cc2cc(F)ccc12", "values": [{"measurement": "Activity", "setting": "[1]", "value": "Active"}, {"measurement": "inhibition", "setting": "[2]", "value": "inactive"}, {"measurement": "inhibition", "setting": "[3]", "value": "Active"}, {"measurement": "IC50 at 24 h", "setting": "[4]", "value": "> 25", "unit": "µM"}, {"measurement": "inhibition", "setting": "[5]", "value": "Active"}, {"measurement": "Activity", "setting": "[6]", "value": "Active"}, {"measurement": "viability at 0.5 µM", "setting": "[7]", "value": 76, "unit": "%"}, {"measurement": "Activity", "setting": "[8]", "value": 5.95, "unit": "%"}, {"measurement": "Activity", "setting": "[9]", "value": 6.47, "unit": "%"}, {"measurement": "viability at 1 µM", "setting": "[10]", "value": 60.4, "unit": "%"}, {"measurement": "Activity", "setting": "[11]", "value": 15.1, "unit": "%"}, {"measurement": "Activity", "setting": "[12]", "value": 12.1, "unit": "%"}, {"measurement": "Activity", "setting": "[13]", "value": "Active"}, {"measurement": "Activity", "setting": "[14]", "value": "Active"}, {"measurement": "Activity", "setting": "[15]", "value": "Active"}, {"measurement": "Activity", "setting": "[16]", "value": "Active"}, {"measurement": "Activity", "setting": "[17]", "value": "Dose-Dependent Effect"}, {"measurement": "Activity", "setting": "[18]", "value": "Dose-Dependent Effect"}, {"measurement": "Activity", "setting": "[19]", "value": "Active"}, {"measurement": "Activity", "setting": "[20]", "value": "Active"}, {"measurement": "Activity", "setting": "[21]", "value": "Non-Toxic"}, {"measurement": "Activity", "setting": "[22]", "value": "Active"}, {"measurement": "Activity", "setting": "[23]", "value": "Active"}, {"measurement": "Activity", "setting": "[24]", "value": "Active"}]}, {"molecule": "O=c1[nH]c(-c2ccc(F)cc2)cc2cc(F)ccc12", "values": [{"measurement": "inhibition", "setting": "[2]", "value": "inactive"}, {"measurement": "Activity", "setting": "[25]", "value": "inactive"}, {"measurement": "Activity", "setting": "[26]", "value": "inactive"}]}, {"molecule": "CC(=O)O[C@H]1C(=O)[C@@]2(C)[C@H]([C@H](OC(=O)c3ccccc3)[C@]3(O)C[C@H](OC(=O)[C@H](O)[C@@H](NC(=O)c4ccccc4)c4ccccc4)C(C)=C1C3(C)C)[C@]1(OC(C)=O)CO[C@@H]1C[C@@H]2O", "values": [{"measurement": "inhibition", "setting": "[27]", "value": "inactive"}]}, {"molecule": "COc1ccc(-c2cc3cc(F)ccc3c(=O)[nH]2)cc1", "values": [{"measurement": "inhibition", "setting": "[2]", "value": "inactive"}]}, {"molecule": "COC(=O)Nc1nc2cc(C(=O)c3cccs3)ccc2[nH]1", "values": [{"measurement": "inhibition", "setting": "[27]", "value": "Active"}]}]}
